Our source for the folding enthalpy and Tm values is the array DNA melting data of Ke et al. (doi:10.1101/2024.01.08.574731).

Data set [1] is described as follows: folding enthalpy; higher = less favourable; fluorescence melt of hairpins on a sequencing array, two-state fit. Particulars: sodium 0.088 M. Put shortly: (§1)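 Melting temperature and folding enthalpy were derived from bootstrapped two-state fits. The fitted temperatures were raised by 9.35 °C to agree with UV melts, and four replicates were combined by inverse variance. The underlying data were Cy3 fluorescence images of library hairpins, with annealed Cy3 and quencher oligos, on a sequenced MiSeq flow cell in 50 mM Na-HEPES pH 8.0, 25 mM NaCl, taken in 2.5 °C steps up to 60 °C, normalised to pre-quench Cy3 and to control constructs.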

The nature of data set [2]: melting temperature; fluorescence melt of hairpins on a sequencing array, two-state fit, raised by 9.35 °C to match UV melts. Particulars: sodium 0.088 M. Put shortly:
as §1

With GTCAGCGAAAGCTACGAC ((((((....)))..))), the folding enthalpy in data set [1] is -16.8 kcal/mol. In addition, the Tm in data set [2] worked out at 41 °C.

Consider GTCAGCGAAAGCTGGAC ((((((....))).))), for which the folding enthalpy in data set [1] was -14.4 kcal/mol. In addition, the Tm in data set [2] turned out to be 53.1 °C.

On to GTCAGCGAAAGCTGTGAC ((((((....)))..))), for which the folding enthalpy in data set [1] was -10.3 kcal/mol. Further, the Tm in data set [2] is 39.5 °C.

Regarding GTCAGCGAAAGCTTTGAC ((((((....)))..))), the folding enthalpy in data set [1] is -15.3 kcal/mol. In data set [2], the Tm is 35 °C.

As to GTCAGCGGAAACGCCAAC ((..(((....)))..)), the folding enthalpy in data set [1] is -7.36 kcal/mol. For the same sequence, in data set [2], the Tm was 21.8 °C.

Turning to GTCAGGCGAAAGCCGGAC (((.(((....))).))), the folding enthalpy in data set [1] was -24.7 kcal/mol. For the same sequence, the Tm in data set [2] came to 69.1 °C.

For the sequence GTCAGGGGAAACCCCAAC ((..(((....)))..)), the folding enthalpy in data set [1] was -11.7 kcal/mol. Also, in data set [2], the Tm was found to be 28.3 °C.

With GTCAGGGGAAACCCTAAC ((.((((....)))).)), the folding enthalpy in data set [1] was -14.5 kcal/mol. For the same sequence, the Tm in data set [2] worked out at 29.6 °C.

With GTCAGTCGAAAGACGAC (((.(((....)))))), the folding enthalpy in data set [1] is -32 kcal/mol. In addition, the Tm in data set [2] was determined as 53.1 °C.

On to GTCAGTGAAAACTGAC ((((((....)))))), for which the folding enthalpy in data set [1] was -35.6 kcal/mol. In data set [2], the Tm came to 60.5 °C.

For GTCAGTGGAAACACTGGC (.(((((....))))).), in data set [1], the folding enthalpy was -24.8 kcal/mol. Besides, the Tm in data set [2] came out at 54.7 °C.

As for GTCATAGAAATATGAC ((((((....)))))), the folding enthalpy in data set [1] was -30.2 kcal/mol. The Tm in data set [2] was 45.6 °C.

For the sequence GTCATCGAAAGATAGAC ((((((....))).))), the folding enthalpy in data set [1] was -24.6 kcal/mol. Also, in data set [2], the Tm was determined as 39.7 °C.

For GTCATCGAAAGATAGGAC ((((((....)))..))), in data set [1], the folding enthalpy was -15.7 kcal/mol. For the same sequence, the Tm in data set [2] is 30.9 °C.

GTCATCGAAAGATGGGAC ((((((....)))..))): the folding enthalpy in data set [1] is -14.4 kcal/mol. The Tm in data set [2] was 34.1 °C.

As to GTCATCGAAAGATTGGAC ((((((....)))..))), the folding enthalpy in data set [1] was -17.7 kcal/mol. The Tm in data set [2] was 30.9 °C.

GTCATGCCGAAAGGCGAC (((..(((....)))))): the folding enthalpy in data set [1] is -12.3 kcal/mol. The Tm in data set [2] came to 41.3 °C.

For the sequence GTCATGGAAACATGAC ((((((....)))))), the folding enthalpy in data set [1] is -34.5 kcal/mol. In addition, the Tm in data set [2] came to 56.1 °C.

With GTCATGGGAAACTATGGC (.(((.(....).))).), the folding enthalpy in data set [1] is -22.4 kcal/mol. Further, the Tm in data set [2] stood at 32.1 °C.

With GTCATGTCGAAAGACGAC (((..(((....)))))), in data set [1], the folding enthalpy was -14.8 kcal/mol. Besides, the Tm in data set [2] amounted to 38 °C.

GTCATTACGAAAGTAGAC (((..(((....)))))): the folding enthalpy in data set [1] is -9.42 kcal/mol. In addition, the Tm in data set [2] was determined as 26.7 °C.

For the sequence GTCATTCGAAAGAAGAC (((.(((....)))))), the folding enthalpy in data set [1] is -16.5 kcal/mol. Also, in data set [2], the Tm was 33 °C.

For GTCATTCGAAAGAAGGAC (((.(((....))).))), in data set [1], the folding enthalpy is -42.5 kcal/mol. In addition, the Tm in data set [2] stood at 51.9 °C.

With GTCCAAACGAAAGTTGAC (((..(((....)))))), the folding enthalpy in data set [1] was -16.8 kcal/mol. For the same sequence, in data set [2], the Tm worked out at 31.6 °C.

With GTCCAAGGAAACTCGGAC ((((.((....)).)))), the folding enthalpy in data set [1] is -30.6 kcal/mol. In data set [2], the Tm came out at 38.8 °C.

As to GTCCAAGGAAACTTAGAC (((.(((....))).))), in data set [1], the folding enthalpy was -13.7 kcal/mol. Moreover, in data set [2], the Tm was found to be 24.5 °C.

With GTCCACGAAAGTGTAGAC ((((((....)))..))), in data set [1], the folding enthalpy is -20.1 kcal/mol. Besides, the Tm in data set [2] was found to be 38.9 °C.

As to GTCCACGCGAAAGCGGAC (((..(((....)))))), the folding enthalpy in data set [1] was -12.9 kcal/mol. For the same sequence, the Tm in data set [2] is 45.8 °C.

On to GTCCAGGGAAACCCAGAC (((..((....))..))), for which the folding enthalpy in data set [1] is -17.4 kcal/mol. Further, the Tm in data set [2] is 31.4 °C.

For GTCCAGGGAAACCCGGAC ((((.((....)).)))), the folding enthalpy in data set [1] was -36.1 kcal/mol. Moreover, in data set [2], the Tm came out at 51 °C.

As to GTCCAGGGAAACCTAGAC (((.(((....))).))), in data set [1], the folding enthalpy is -19 kcal/mol. Further, in data set [2], the Tm was found to be 33.3 °C.

GTCCAGGGAAACTTGGGC (.(((.(....).))).): the folding enthalpy in data set [1] was -29 kcal/mol. In addition, the Tm in data set [2] came out at 34.7 °C.

Take GTCCATCGAAAGATTGAC (((.(((....))).))): the folding enthalpy in data set [1] was -34.1 kcal/mol. In addition, the Tm in data set [2] came out at 39.7 °C.

Turning to GTCCATGCGAAAGCAGAC (((..(((....)))))), the folding enthalpy in data set [1] is -12.9 kcal/mol. Besides, the Tm in data set [2] stood at 35.3 °C.

Regarding GTCCATGGAAACATAGAC (((.(((....))).))), in data set [1], the folding enthalpy was -17.3 kcal/mol. Also, the Tm in data set [2] came to 30.1 °C.

For GTCCCACGAAAGTGGAC (((.(((....)))))), the folding enthalpy in data set [1] was -13.1 kcal/mol. Besides, in data set [2], the Tm stood at 49.9 °C.
